Source: PubChem
M1 PAM parental – counter-screen for M1 PAMs: effect in parental CHO-K1 cells | ATP EC20, Fluo-8 calcium fluorescence; 0% at ATP EC20, 100% at ATP max | activation, % at 3 µM | 0.02% of 360,000 active;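 active means activation above the run cutoff, the mean activation of all test compounds plus 3 SD, cut at about 40% in these data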;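 further: peak over basal fluorescence ratio in a 140 s read after ATP addition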
OX1R antag-1 – blocks the human orexin 1 receptor. O43613. CHO/OX1R cells, Fluo-8 calcium fluorescence, orexin A. inhibition, % at 5 µM. 0.43% of 330,000 active. AID 434989;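 active means inhibition above its plate's threshold, mean inhibition of all tested compounds on the plate plus 3 SD, cut at about 37% in these data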;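 further: 0% = orexin A challenge wells and 100% = SB-334867-A antagonist wells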
Target sequence (O43613 whole entry, looked up): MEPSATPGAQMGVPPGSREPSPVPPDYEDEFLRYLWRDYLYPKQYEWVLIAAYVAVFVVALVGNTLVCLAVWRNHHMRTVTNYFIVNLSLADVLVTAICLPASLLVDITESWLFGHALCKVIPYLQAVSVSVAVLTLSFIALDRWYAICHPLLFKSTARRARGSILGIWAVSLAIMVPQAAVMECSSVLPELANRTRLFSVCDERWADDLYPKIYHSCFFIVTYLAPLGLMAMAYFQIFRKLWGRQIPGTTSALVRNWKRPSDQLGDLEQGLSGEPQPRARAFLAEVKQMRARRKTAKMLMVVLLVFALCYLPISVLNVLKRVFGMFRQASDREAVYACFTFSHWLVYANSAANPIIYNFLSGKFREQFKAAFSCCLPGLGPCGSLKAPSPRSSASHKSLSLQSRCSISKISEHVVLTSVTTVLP
CHO parental Ca – counter-screen: ATP calcium response change in parental CHO cells; parental CHO-K1, ATP-induced calcium, Fluo-8 fluorescence; inhibition, % at 5.6 µM; 0.63% of 330,000 active; AID 463079;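 active means inhibition above that plate's mean sample inhibition plus 3 SD, cut at about 26% in these data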;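 further: 0% = ATP-challenged DMSO wells and 100% = DMSO wells without ATP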
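Measured by: calcium-sensitive Fluo-8 fluorescence / Test system: CHO parental line / Controls: ATP-challenged DMSO wells low, unchallenged DMSO wells high / Measure: % inhibition / Compound: single nominal dose of 5.6 µM per compound / Replicates: single well per compound, no replicates / Reagent: ATP as calcium-mobilizing challenge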
CHO-K1 Ca ag – M1 agonist counterscreen hit in parental CHO-K1 cells | 0.48% of 360,000 active | activation, % at 3 µM | Fluo-8 calcium fluorescence; scaled to maximal ATP response, vehicle zero; in the data active means activation above about 15%;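 further: untransfected CHO-K1 host cells lacking M1 receptor as counterscreen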
CHO-K1 Ca antag – counter-screen for M1 antagonists: effect in parental CHO-K1 cells | 0.6% of 360,000 active | inhibition, % at 3 µM | ATP-induced calcium, Fluo-8 fluorescence;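 active means inhibition above a per-plate cutoff, the plate's mean sample inhibition plus 3 SD, cut at about 24% in these data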;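 further: 0% = DMSO plus EC80 ATP and 100% = DMSO alone without ATP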
OX1R antag-2 – blocks the human orexin 1 receptor; O43613; OX1R-expressing cells, FRET antagonist read-out; inhibition, % at 6.6 µM; 1.8% of 330,000 active; in the data active means inhibition mostly above about 38%, no sharp cut-off; inactive means mostly below about 40%;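 further: 0% = agonist challenge alone and 100% = reference antagonist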
Starred values were filed as active, the others as inactive. Hits are enriched below; roughly 2.9% of the tested compounds scored in any of these assays.

What do the screens show for `O=C(Cc1coc2ccc3ccccc3c12)NCc1ccccc1`?
M1 PAM parental: 16.6; OX1R antag-1: -13.8; CHO parental Ca: -16.1; CHO-K1 Ca ag: 0.1; CHO-K1 Ca antag: -3.2; OX1R antag-2: 26.8

What do the screens show for `O=C(Nc1nc2ccsc2c(=O)s1)c1ccco1`?
M1 PAM parental: 7.9; OX1R antag-1: -0.5; CHO parental Ca: 0.6; CHO-K1 Ca ag: 1.5; CHO-K1 Ca antag: -2.6; OX1R antag-2: 17.7

How did O=C1c2ccccc2-c2ccc(C(=O)N3CCOCC3)cc21 do in these assays?
M1 PAM parental: 10.6; OX1R antag-1: -20.7; CHO parental Ca: 4.2; CHO-K1 Ca ag: 0.3; CHO-K1 Ca antag: -2.8; OX1R antag-2: 60.5*

Results for CCC1CCCCN1CCCNC(=O)C1CCC(CNS(=O)(=O)c2c(C)cc(C)cc2C)CC1 (centres undefined) ?
M1 PAM parental: -17.7; OX1R antag-1: -14.4; CHO parental Ca: -8.5; CHO-K1 Ca ag: -0.4; CHO-K1 Ca antag: 24.5*; OX1R antag-2: 13.2

How did COc1ccccc1/C=C/CN1CCC(Oc2ccc(C(=O)N3CCCC3)cc2)CC1 do in these assays?
M1 PAM parental: -29.7; OX1R antag-1: -33.8; CHO parental Ca: -32.5; CHO-K1 Ca ag: -0.2; CHO-K1 Ca antag: 25.7*; OX1R antag-2: 15.8

What do the screens show for `Cc1cc(C)c(O)c(-c2cc(C(=O)Nc3cccnc3)[nH]n2)c1`?
M1 PAM parental: -3.9; OX1R antag-1: 26.1; CHO parental Ca: 3.4; CHO-K1 Ca ag: 5.2; CHO-K1 Ca antag: -2.7; OX1R antag-2: 43.6*

How did COc1ccc2[nH]c3c(c2c1)CCN1C(=O)C(CC(=O)NCc2ccc(OC)c(OC)c2)C[C@H](C(=O)N2CCCCC2)[C@@]31CCc1ccccc1 (some centres undefined) do in these assays?
M1 PAM parental: 26.5; OX1R antag-1: -20.7; CHO parental Ca: -23.5; CHO-K1 Ca ag: 0.5; CHO-K1 Ca antag: -28.3; OX1R antag-2: 4.3

How did COc1cc(OC)c(NC(=O)c2cncn2-c2ccc(F)cc2)cc1Cl do in these assays?
M1 PAM parental: -19.4; OX1R antag-1: -35.0; CHO parental Ca: -26.6; CHO-K1 Ca ag: -0.1; CHO-K1 Ca antag: -21.6; OX1R antag-2: 8.3

Results for O=C(O)c1ccc(C(=O)c2ccc3c(c2)C(=O)N(CC2CCCO2)C3=O)cc1 (centres undefined) ?
M1 PAM parental: 17.5; OX1R antag-1: -2.1; CHO parental Ca: 1.2; CHO-K1 Ca ag: 1.1; CHO-K1 Ca antag: -8.8; OX1R antag-2: 55.5*

Results for Cn1cc(SCC(=O)NCc2ccc3c(c2)OCO3)c2ccccc21 ?
M1 PAM parental: 28.1; OX1R antag-1: -3.4; CHO parental Ca: -5.3; CHO-K1 Ca ag: 0.6; CHO-K1 Ca antag: -11.7; OX1R antag-2: 41.3*

Results for CCOc1ccc2nc3cc(NCc4ccc(OC)cc4)ccc3c(N)c2c1 ?
M1 PAM parental: -4.7; OX1R antag-1: 10.0; CHO parental Ca: 2.1; CHO-K1 Ca ag: 0.8; CHO-K1 Ca antag: -5.4; OX1R antag-2: 44.2*

What do the screens show for `CC(=O)Nc1ccccc1NC(=O)C/C(C)=N/NC(=O)Cc1cccc2ccccc12`?
M1 PAM parental: 0.2; OX1R antag-1: -20.5; CHO parental Ca: -10.0; CHO-K1 Ca ag: 1.4; CHO-K1 Ca antag: -0.9; OX1R antag-2: 11.5

Results for CC(C)(C)N(Cc1ccccc1)C(=O)COC(=O)C1CC1 ?
M1 PAM parental: 7.7; OX1R antag-1: -20.7; CHO parental Ca: -8.1; CHO-K1 Ca ag: -0.3; CHO-K1 Ca antag: -5.0; OX1R antag-2: 11.1

Results for Cc1ccc(NS(=O)(=O)c2ccc(-n3cccn3)cc2)c(Br)c1 ?
M1 PAM parental: 12.6; CHO-K1 Ca ag: 5.5; CHO-K1 Ca antag: -8.9

What do the screens show for `CCC(C)NC(=O)COC(=O)c1cccnc1Nc1ccccc1F` (centres undefined)?
M1 PAM parental: 23.7; OX1R antag-1: -5.6; CHO parental Ca: -15.7; CHO-K1 Ca ag: 0.9; CHO-K1 Ca antag: -2.0; OX1R antag-2: 61.5*

Results for COc1ccccc1CNC(=O)CN(C)Cc1ccc(SC)cc1 ?
M1 PAM parental: -6.8; OX1R antag-1: -21.6; CHO parental Ca: -19.2; CHO-K1 Ca ag: 0.5; CHO-K1 Ca antag: -6.6; OX1R antag-2: 23.3

What do the screens show for `CCN(CC)CCCNC(=O)c1sc2ncn(CC(=O)Nc3ccc(C)c(Cl)c3)c(=O)c2c1C`?
M1 PAM parental: 8.7; OX1R antag-1: -12.7; CHO parental Ca: -16.4; CHO-K1 Ca ag: 0.7; CHO-K1 Ca antag: 3.1; OX1R antag-2: 15.0

Results for Cc1ccccc1C(=O)N1CCC(C(=O)NCCc2ccc(S(N)(=O)=O)cc2)CC1 ?
M1 PAM parental: 28.5; OX1R antag-1: -8.1; CHO parental Ca: 0.7; CHO-K1 Ca ag: 1.6; CHO-K1 Ca antag: -9.9; OX1R antag-2: 19.0

How did CC(C)CCN1C(=O)c2ccccc2C1c1nnnn1-c1ccc2c(c1)OCCO2 (centres undefined) do in these assays?
M1 PAM parental: 1.5; CHO-K1 Ca ag: 0.2; CHO-K1 Ca antag: -2.0

How did COC(=O)c1c(C)oc2ccc(N(C(=O)c3ccncc3)S(=O)(=O)c3ccc4ccccc4c3)cc12 do in these assays?
M1 PAM parental: -6.2; OX1R antag-1: -16.8; CHO parental Ca: -13.2; CHO-K1 Ca ag: 5.8; CHO-K1 Ca antag: 15.1; OX1R antag-2: 19.3

What do the screens show for `CC(C)c1nc2c(c(=O)c3ccccc3n2C)c(=O)n1CCc1ccccc1`?
M1 PAM parental: 14.5; OX1R antag-1: -16.7; CHO parental Ca: -32.5; CHO-K1 Ca ag: 20.8*; CHO-K1 Ca antag: -6.4; OX1R antag-2: 19.0

Results for Cc1ccc(S(=O)(=O)N2[C@@H](c3ccc(Cl)cc3)C(C(=O)O)=CC[C@H]2c2cccc(Cl)c2)cc1 ?
M1 PAM parental: 14.5; OX1R antag-1: -20.9; CHO parental Ca: 8.9; CHO-K1 Ca ag: 0.3; CHO-K1 Ca antag: -10.6; OX1R antag-2: 9.7

Results for Cc1cc(C)cc(NC(=O)c2ccc([N+](=O)[O-])o2)c1 ?
M1 PAM parental: 28.0; CHO-K1 Ca ag: 1.2; CHO-K1 Ca antag: -12.2

What do the screens show for `Cc1cc2nc3c(=O)n(CCc4ccccc4)c(=O)[nH]c3nc2cc1N`?
M1 PAM parental: 10.4; OX1R antag-1: 18.1; CHO parental Ca: 29.8; CHO-K1 Ca ag: 26.0*; CHO-K1 Ca antag: 2.1; OX1R antag-2: 16.2

What do the screens show for `CCOC(=O)c1c(C)[nH]c(C(=O)COC(=O)c2ccc(O)cc2)c1C`?
M1 PAM parental: 3.3; OX1R antag-1: 10.1; CHO parental Ca: 27.4*; CHO-K1 Ca ag: 2.3; CHO-K1 Ca antag: 4.2; OX1R antag-2: 7.9

What do the screens show for `O=C(Nc1ccc(C(=O)N2CCOCC2)cc1)c1ccc([N+](=O)[O-])cc1`?
M1 PAM parental: -4.9; OX1R antag-1: 0.6; CHO parental Ca: -9.7; CHO-K1 Ca ag: 1.1; CHO-K1 Ca antag: -5.8; OX1R antag-2: 43.7*

Results for Nc1ccc(O)c([N+](=O)[O-])c1 ?
M1 PAM parental: -5.3; OX1R antag-1: -10.4; CHO parental Ca: 4.8; CHO-K1 Ca ag: -0.3; CHO-K1 Ca antag: 11.0; OX1R antag-2: 48.9*

Results for CCc1nnc(NC(=O)CCC(=O)NC2CCCCCC2)s1 ?
M1 PAM parental: 12.8; OX1R antag-1: -15.7; CHO parental Ca: -17.0; CHO-K1 Ca ag: 1.2; CHO-K1 Ca antag: -12.7; OX1R antag-2: 2.1

Results for COC(=O)c1ccc2nc(-c3ccc(OC)c(OC)c3)c(Cc3cccc(F)c3)n2c1 ?
M1 PAM parental: 12.7; CHO-K1 Ca ag: 3.0; CHO-K1 Ca antag: -9.1
